How the values were obtained:
Human betaherpesvirus 5 = experiment: Antiviral activity against Human cytomegalovirus infected in human HFF cells after 8 days by Plaque reduction assay; assay type: functional, organism-based; conditions: Human betaherpesvirus 5, HFF, 192 h
Cowpox virus = experiment: Antiviral activity against Cowpox virus infected in human HFF cells after 3 days by Plaque reduction assay; assay type: functional, organism-based; conditions: 72 h
Hepatitis C virus [1] = experiment: Antiviral activity against Hepatitis C virus genotype 1b infected in human Huh-7.5.1 cells after 48 to 72 hrs by luciferase reporter assay; assay type: functional, organism-based, Hepacivirus hominis
[2] = Cytotoxicity against human Huh7.5.1 cells by fluorescent cell viability assay; assay type: cell-based, Huh-7
Human alphaherpesvirus 1 = experiment: Antiviral activity against Human herpesvirus 1 infected in human HFF cells after 3 days by Plaque reduction assay; assay type: functional, organism-based; conditions: Human alphaherpesvirus 1, HFF, 72 h
Vaccinia virus = experiment: Antiviral activity against Vaccinia virus infected in human HFF cells after 3 days by Plaque reduction assay; assay type: functional, organism-based; conditions: Orthopoxvirus vaccinia, 72 h
[3] = test system: Human immunodeficiency virus 1; experiment: Antiviral activity against HIV-1 LAI infected in human MT2 cells assessed as p24 antigen production after 4 days by ELISA; assay type: functional, organism-based; conditions: Human immunodeficiency virus 1, LAI, MT2, 96 h
How it was run: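 MT-2 cells in RPMI 1640 with 10% FBS, 10 mM HEPES, penicillin/streptomycin, inoculated with HIV-1 LAI at MOI 0.001 TCID50/cell; threefold serial drug dilutions, three wells each.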

Hepatitis C virus [4] = experiment: Antiviral activity against HCV JFH-1 infected in human Huh-7.5.1 cells after 48 to 72 hrs by luciferase reporter assay; assay type: functional, organism-based, Hepacivirus hominis; conditions: JFH-1, Huh-7.5.1
MT2 = experiment: Cytotoxicity against human MT2 cells after 72 hrs by propidium iodide staining-based flow cytometry; assay type: cell-based; conditions: mt2, 72 h
[5] = Selectivity index, ratio of CC50 for human Huh7.5.1 cells to EC50 for HCV JFH-1 in human Huh-7.5.1 cells; assay type: functional, Huh-7
[6] = Selectivity index, ratio of CC50 for human Huh7.5.1 cells to EC50 for HCV genotype1b in human Huh-7.5.1 cells; assay type: functional, Huh-7
[7] = Selectivity index, ratio of CC50 for human MT2 cells to EC50 for HIV-1 LAI infected in human MT2 cells; assay type: toxicity, cell-based; conditions: read-out: Ratio CC50/EC50

| Structure (SMILES) | EC50 (Human betaherpesvirus 5) [µM] | EC50 (Cowpox virus) [µM] | EC50 (Hepatitis C virus [1]) [µM] | CC50 ([2]; Huh7.5.1 cells) [µM] | EC50 (Human alphaherpesvirus 1) [µM] | EC50 (Vaccinia virus) [µM] | EC50 [3] [nM] | EC50 (Hepatitis C virus [4]) [µM] | CC50 (MT2) [µM] | CC50 ([2]; huh-7) [µM] | Ratio CC50/EC50 [5] | Ratio CC50/EC50 [6] | selectivity ratio [7] |
| --- | --- | --- | --- | --- | --- | --- | --- | --- | --- | --- | --- | --- | --- |
| CCCCCCCCCCCCCCCCCCOCCOP(=O)(O)CO[C@H](COC)Cn1cnc2c(N)ncnc21 | 1.55 | > 20 | 1.43 | > 150 | 45.7 | 18.3 | 30 | 2.38 |  |  |  |  |  |
| CCCCCCCCCCCCCCCCCCOCCOP(=O)(O)CO[C@@H](COC)Cn1cnc2c(N)ncnc21 |  |  | 4.65 | > 150 |  |  | 4800 | 5.33 |  |  |  |  |  |
| CCCCCCCCCCCCCCCCOCCCOP(=O)(O)CO[C@H](COC)Cn1cnc2c(N)ncnc21 |  |  | 2.36 | > 150 |  |  | 200 | 4.64 | 32 |  |  |  |  |
| CCCCCCCCCCCCCCCCCCOCCOP(=O)(O)CO[C@H](COC)Cn1cnc2c(N)nc(N)nc21 |  |  | 20.1 |  |  |  | 230 | 21.4 | 18 | 99 |  |  |  |
| CCCCCCCCCCCCCCCCCCOCCOP(=O)(O)CO[C@@H](COC)Cn1cnc2c(N)nc(N)nc21 |  |  | 25.6 | > 150 |  |  | 40 | 25.8 | 19.7 |  |  |  |  |
| CCCCCCCCCCCCCCCCOCCCOP(=O)(O)CO[C@H](COC)Cn1cnc2c(N)nc(N)nc21 |  |  | 21.3 |  |  |  | 4600 | 23.6 | 22.7 | 91.5 |  |  |  |
| CCCCCCCCCCCCCCCCCCOCCOP(=O)([O-])CO[C@H](COC)Cn1cnc2c(=O)[nH]c(N)nc21.[Na+] |  |  | 8.26 | > 150 |  |  | 200 | 10.7 | 25 |  | >14 | >18.2 | 125 |
| CCCCCCCCCCCCCCCCCCOCCOP(=O)([O-])CO[C@@H](COC)Cn1cnc2c(=O)[nH]c(N)nc21.[Na+] |  |  | 12.6 | > 150 |  |  | < 0.01 | 12.4 | 44 |  | >12.1 | >11.9 | > 4.4e+06 |
| CCCCCCCCCCCCCCCCOCCCOP(=O)(O)CO[C@H](COC)Cn1cnc2c(=O)[nH]c(N)nc21 |  |  | 22 | > 150 |  |  | 2030 | 24.8 | 29.3 |  |  |  |  |
| CCCCCCCCCCCCCCCCCCOCCOP(=O)(O)CO[C@H](COC)Cn1ccc(N)nc1=O |  |  | > 150 | > 150 |  |  | 12700 | > 150 | 60.7 |  |  |  | 4.8 |
| CCCCCCCCCCCCCCCCOCCCOP(=O)(O)CO[C@H](COC)Cn1cnc2c(OC)ncnc21 |  |  | 8.9 | > 150 |  |  | > 10000 | 12.5 | 22 |  |  |  |  |
| CCCCCCCCCCCCCCCCOCCCOP(=O)(O)CO[C@H](COC)Cn1cnc2c(OC)nc(N)nc21 |  |  | 18.1 | > 150 |  |  | > 10000 | 17.4 | 34.3 |  |  |  |  |
| CCCCCCCCCCCCCCCCCCOCCOP(=O)(O)CO[C@H](CO)Cn1cnc2c(N)ncnc21 |  |  | 1.55 |  | < 0.0001 |  | 0.1 | 1.65 | 0.033 | 35.6 |  |  |  |
| CCCCCCCCCCCCCCCCOCCCOP(=O)(O)COC(COCC)Cn1cnc2c(N)ncnc21 (racemic) |  |  | 7.59 |  |  |  | > 10000 | 8.87 | 23.6 | 99 |  |  |  |
| CCCCCCCCCCCCCCCCOCCCOP(=O)(O)COC(COC(C)C)Cn1cnc2c(N)ncnc21 (racemic) |  |  | 51.2 |  |  |  | > 10000 | 98.8 | 30.3 | 100 |  |  |  |
| CCCCCCCCCCCCCCCCOCCCOP(=O)([O-])COC(COCC)Cn1cnc2c(N)nc(N)nc21.[Na+] (racemic) |  |  | 18.2 | > 150 |  |  | > 10000 | 19.5 | 30.7 |  | >7.69 | >8.2 |  |
| CCCCCCCCCCCCCCCCOCCCOP(=O)([O-])COC(COCC)Cn1cnc2c(=O)[nH]c(N)nc21.[Na+] (racemic) |  |  | 25.5 | > 150 |  |  | > 10000 | 13.2 | 14.9 |  | >11.4 | >5.88 |  |

From ChEMBL document CHEMBL1811825, “Synthesis and antiviral evaluation of 9-(S)-[3-alkoxy-2-(phosphonomethoxy)propyl]nucleoside alkoxyalkyl esters: inhibitors of hepatitis C virus and HIV-1 replication” (Bioorg Med Chem, 2011)
